# Compound activity from PubChem BioAssay.
# Shown are actives, neighbours in structure and some others; about 12% of the full set was active somewhere.
# Rad51 HR inh – Rad51 (human) homologous recombination inhibition. actives 0.085% (n = 200,000). inhibition, % at 10 µM. Q06609. hRad51 DNA strand exchange, fluorescence dequenching. AID 1385;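 active = inhibition above 40% at the single screening dose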
#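 System: human Rad51 nucleoprotein filaments preassembled on unlabelled ssDNA. Reagent: labelled 47-mer dsDNA for strand exchange. Schedule: 30-min compound preincubation and 15-min exchange, both room temperature. Measured by: FRET fluorescence dequenching, excitation 485 nm, emission 520 nm. Read-out: Fluorescence-based percent inhibition, control- and blank-normalised. Benchmarks: plate controls and plate blanks.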
# Arbovirus anti – arbovirus infection inhibition; arbovirus infection cell-based antiviral screen; inhibition, % at 10 µM; actives 0.37% (n = 200,000); in the data active = inhibition above about 30%
# CHOP inhibitor – inhibitors of CHOP induction in ER stress response; CHO-K1 CHOP-promoter luciferase, tunicamycin-induced, 15-18 h; inhibition, % at 10 µM; actives 3.8% (n = 220,000);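 active = compounds that reduced the stress-induced luciferase reporter signal by more than about 70% of percent inhibition, limit read from the data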
# Wee1 degr inh – blocks degradation of human Wee1 kinase; P30291; HeLa Luc-Wee1K328M stability, luciferase luminescence; 100% = proteasome inhibitor MG132 effect; reporter increase, % at 5 µM; actives 1.2% (n = 220,000);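 active = activation above the mean of all tested compounds plus 3 SD, set per screening run, cut at about 8.8% in these data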;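 also: cells exposed to compound for 20 h before luminescence read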
# Target sequence (P30291 whole entry K328M): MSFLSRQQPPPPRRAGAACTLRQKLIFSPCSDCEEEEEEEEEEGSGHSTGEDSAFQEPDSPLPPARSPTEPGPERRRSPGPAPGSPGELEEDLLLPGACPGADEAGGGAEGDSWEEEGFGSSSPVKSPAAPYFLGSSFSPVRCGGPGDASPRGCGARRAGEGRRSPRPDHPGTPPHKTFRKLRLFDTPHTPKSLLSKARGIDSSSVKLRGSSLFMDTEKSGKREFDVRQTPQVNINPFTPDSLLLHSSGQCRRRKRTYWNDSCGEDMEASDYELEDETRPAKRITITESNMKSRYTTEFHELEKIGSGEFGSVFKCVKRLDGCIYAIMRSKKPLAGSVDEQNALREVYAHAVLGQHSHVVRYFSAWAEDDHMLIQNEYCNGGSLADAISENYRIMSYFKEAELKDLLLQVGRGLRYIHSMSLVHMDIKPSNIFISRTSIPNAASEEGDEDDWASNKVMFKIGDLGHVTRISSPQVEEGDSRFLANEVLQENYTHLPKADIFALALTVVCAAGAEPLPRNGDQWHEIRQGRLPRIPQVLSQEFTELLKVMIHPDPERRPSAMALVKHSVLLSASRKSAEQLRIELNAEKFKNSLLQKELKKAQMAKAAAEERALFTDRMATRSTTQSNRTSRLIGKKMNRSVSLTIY
# L major viab – reduces viability of Leishmania major promastigotes | resazurin fluorescence viability | inhibition, % at 10 µM | actives 9% (n = 200,000);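 also: promastigotes grown with compound for 44 hours at 28 °C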
# PKD1 inh – blocks activity of human protein kinase D1; Q15139; PKD1 kinase fluorescence polarization assay; inhibition, % (no concentration beside the values); actives 0.056% (n = 200,000)
# Lmaj promast 1uM – L. major promastigote growth inhibition, 1 uM repeat. actives 13% (n = 1,100). inhibition, % at 1 µM. AID 1258. resazurin fluorescence, 48 h. shares compounds with L major viab;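 active = inhibition above about 50% in both repeat tests, limit read from the data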
# Numbers stand for hits; i = inactive; nt = no result shown. Rule as the data show it, unless noted: active = inhibition above about 50%; inactive = the rest.
SMILES,Rad51 HR inh,Arbovirus anti,CHOP inhibitor,Wee1 degr inh,L major viab,PKD1 inh,Lmaj promast 1uM
COc1ccccc1/C=c1\sc2nc(-c3cccs3)nn2c1=O,nt,nt,nt,i,i,i,nt
O=C(Nc1ccc2nc(-c3ccco3)[nH]c2c1)c1ccco1,i,i,i,i,i,i,nt
CN(C)S(=O)(=O)c1ccc(C(=O)NNC(=O)C2COc3ccccc3O2)cc1 (stereo unspecified),i,i,i,i,i,i,nt
CN(Cc1cnn(C)c1)C(=O)C1CCCCC1C(=O)O (stereo unspecified),i,i,i,i,54,i,i
O=C(Nc1ccccc1-c1nc2ccccc2s1)c1ccc(Br)o1,i,i,i,i,i,i,nt
Cc1ccccc1-n1ncc2c([N+](=O)[O-])cc([N+](=O)[O-])cc21,i,i,i,i,100,i,98
Cc1ccc(-c2csc3ncnc(Sc4nnc(CN5CCCCCC5=O)o4)c23)cc1,i,i,nt,i,99.4,i,i
CCN(CC)CCN(C)C1CCC(c2ccccc2)CC1 (stereo unspecified),i,i,i,i,94.2,i,75.5
Cc1cc(C)c(OCC(=O)NCC2CCCO2)c(C)c1 (stereo unspecified),i,i,i,i,i,i,nt
CCOc1ccc(-c2c(=O)n(OCc3ccccc3Br)c3ccccc3[n+]2[O-])c(OCC)c1,i,i,i,i,i,i,nt
C=CCSC(=C(C#N)C#N)c1cc2c([nH]1)CCCC2,i,i,i,i,100,i,i
CCOc1ccccc1N(C(=O)Nc1cccc(Cl)c1)C1=NC(C)CS1 (stereo unspecified),i,i,i,i,81,i,i
CN1CCC(OC(=O)c2ccccc2Cl)CC1,i,i,i,i,75.8,i,i
CCOc1ccc(Oc2ccc(C(F)(F)F)cc2N)cc1,i,i,78,i,51,i,i
O=C(O)CC(NC(=S)NCc1ccccc1)C(=O)O (stereo unspecified),i,i,i,i,80,i,i
CC[n+]1c(/C=C/C=C/N(C(C)=O)c2ccccc2)sc2cc(OC)ccc21,i,i,i,i,87.9,i,i
C=CCNC(=S)Nc1ccc(OC)c(S(=O)(=O)N2CCOCC2)c1,i,i,i,i,i,i,nt
c1ccc(-c2cnn3c(-c4ccccc4)c(-c4ccccc4)nc3n2)cc1,i,i,i,i,i,i,nt
CC(C)Cn1c(N)c(C(=O)CSc2ccccc2)c(=O)n(C)c1=O,i,i,i,i,51.2,i,i
CCn1c(SCC(=O)NC2CCCc3ccccc32)nnc1-c1ccncc1 (stereo unspecified),i,i,i,i,i,i,nt
Cc1ccc(N/N=C(\C#N)C(=N)N2CCCCCC2)cc1,i,i,i,i,61.0,i,i
Cc1nn(-c2ccccc2)c(N2CCCC2)c1/C=N/NC(=S)Nc1ccccc1F,i,i,i,i,i,i,nt
CCOC(=O)/C(=C/c1c(C)n(C)c2ccc([N+](=O)[O-])cc12)C(C)=O,i,i,i,i,83.1,i,i
COc1cc(/C=N\N=C2/SC(CC(=O)O)C(=O)N2c2ccc(O)cc2)ccc1O (stereo unspecified),i,i,i,i,i,i,nt
O=c1c2sc3nc(N4CCOCC4)c4c(c3c2ncn1CCc1ccccc1)CCCC4,nt,i,i,i,74,i,i
SMILES,Rad51 HR inh,Arbovirus anti,CHOP inhibitor,Wee1 degr inh,L major viab,PKD1 inh,Lmaj promast 1uM
CCN(CC)CC(=O)Nc1ccc(-c2ccc(NC(=O)CN(CC)CC)c(OC)c2)cc1OC,i,i,i,i,i,i,nt
CCCOc1ccc(N)cc1N,nt,i,i,i,74,i,i
COc1ccc(N2CCN(C(CNC(=O)C(=O)NCc3cccnc3)c3ccco3)CC2)cc1 (stereo unspecified),i,i,i,i,i,i,nt
Nc1nsc2ccccc12,i,i,i,i,100.4,i,95.1
Cc1ccc(S(=O)(=O)c2ccc(Oc3cccc(C)c3)cc2)cc1,i,i,i,i,74.5,i,85.2
COc1ccc(-n2nnnc2S(=O)(=O)CC(=O)N2CCCCC2)cc1,i,i,nt,i,92.5,i,i
O=C(NC1CC1)c1cccc(Nc2ccc(-c3ccc4c(c3)OCCO4)nn2)c1,i,i,i,i,50,i,i
CCOC(=O)c1c(C)[nH]c(C)c1C(=O)CSc1nc2ccccc2n1CCC#N,i,i,i,i,i,i,nt
Cn1nc(C(F)(F)F)c2cc(NC(=O)OCc3ccc(C(C)(C)C)cc3)sc21,nt,i,i,i,97,i,i
N#C/C(=C/c1ccccc1)C(=O)NCc1ccccc1,i,i,i,i,i,i,nt
Cc1cc(C(F)(F)F)nn1CC(=O)Nc1ccc(Br)c2cccnc12,i,i,i,i,96.4,i,i
c1ccc(Sc2ncccn2)nc1,i,nt,i,i,nt,nt,nt
Cc1nn(C)c2ncc(C(N)=O)c(Oc3ccc(Cl)cc3)c12,i,nt,i,i,nt,nt,nt
NC(=O)Cn1c(=O)n(CCC(=O)NCCSCc2ccccc2)c(=O)c2ccccc21,i,i,i,i,i,i,nt
Cc1cc(C(=O)NNC(=S)NC(C)c2ccccc2)c2ccccc2n1 (stereo unspecified),i,i,i,i,i,i,nt
O=C(Oc1ccc(NC(=O)c2cc3c(cc2Br)OCO3)cc1)c1ccccc1,i,nt,i,i,nt,nt,nt
O=C(NC(NNc1ccc([N+](=O)[O-])cc1)(C(F)(F)F)C(F)(F)F)c1ccccc1Cl,i,i,i,i,i,i,nt
CNC(=S)NNC(=O)c1c(C)nc2cc(C)ccn12,i,nt,i,i,nt,nt,nt
CC(=O)Nc1ccc(S(=O)(=O)NCCSCc2ccccc2Cl)cc1,nt,i,i,i,68,i,i
O=[N+]([O-])c1cc(Cl)ccc1-c1nc(-c2ccccc2)no1,i,i,i,i,89.5,i,i
Cc1ccc(CNC(=O)C(C)C2Sc3ccccc3NC2=O)cc1 (stereo unspecified),nt,nt,i,i,nt,nt,nt
CC(C)NC(=O)CC(c1ccccc1)c1cc(Br)ccc1O (stereo unspecified),i,i,i,i,i,i,nt
O=C(O)COc1ccccc1/C=N/NC(=O)CN1CCN(S(=O)(=O)c2ccc(Br)cc2)CC1,i,nt,i,i,nt,nt,nt
CCOC(=O)c1nnn(-c2nonc2N)c1COc1c(C=O)cccc1OC,i,i,i,i,98,i,i
Cc1ccc(-n2cc(CN(C)CCc3cn[nH]c3)c(-c3cccc(C)c3)n2)cc1,i,i,i,i,64.7,i,i
Fc1cccc(NC(=S)NCc2ccc(Cl)cc2)c1,i,i,i,i,70.0,i,i
COC(=O)Cc1c[nH]c2cccc(OCC(O)CN(Cc3ccccc3)C(C)C)c12 (stereo unspecified),i,i,i,i,98.0,i,i
CCCc1nnc(NC(=O)c2c(O)c3cccc4c3n(c2=O)CC4)s1,i,nt,nt,nt,nt,nt,nt
